Our source for the IC50 values is ChEMBL document CHEMBL4732084, “Potent antiproliferative activity of bradykinin B2 receptor selective agonist FR-190997 and analogue structures thereof: A paradox resolved?” (Eur J Med Chem, 2021).

In assay [1] the test system is MDA-MB-231. Nature of the assay: Antiproliferative activity against human MDA-MB-231 cells assessed as cell viability after 24 hrs. To be noted: MDA-MB-231, 24 h. The assay is classed as functional, cell-based.
Assay [2] relates to MCF7. Nature of the assay: Antiproliferative activity against human MCF7 cells assessed as cell viability after 24 hrs. Format: functional, cell-based. To be noted: MCF7, 24 h. Put shortly: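 MCF-7 cells (ATCC) kept in DMEM with 10% FBS, 1.0 mM pyruvate, 2 mM L-glutamine and penicillin at 37 °C, 5% CO2. Cells grown to 60–70% confluence, then given fresh medium and compound (DMSO stock diluted in medium) at 0–200 μM for 24 h with serum. Surviving cells counted manually. IC50 from a non-linear fit of % living cells vs log concentration. Triplicate, mean ± SD.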

In assay [3] the target is T1, B2 bradykinin receptor (Homo sapiens, UniProt P30411).
T1 sequence (P30411 whole entry): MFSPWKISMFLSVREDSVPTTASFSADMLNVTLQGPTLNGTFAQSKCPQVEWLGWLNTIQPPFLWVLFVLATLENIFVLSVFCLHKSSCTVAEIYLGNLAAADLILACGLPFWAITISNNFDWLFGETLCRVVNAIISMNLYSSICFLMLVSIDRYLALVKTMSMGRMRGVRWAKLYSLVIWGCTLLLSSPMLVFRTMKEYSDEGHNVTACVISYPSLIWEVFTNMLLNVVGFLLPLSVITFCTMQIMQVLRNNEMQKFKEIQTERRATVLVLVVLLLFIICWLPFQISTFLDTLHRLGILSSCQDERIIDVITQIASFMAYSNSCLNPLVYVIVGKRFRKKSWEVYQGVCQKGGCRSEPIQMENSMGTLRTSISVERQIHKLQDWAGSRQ
Nature of the assay: Agonist activity at bradykinin B2 receptor (unknown origin).

One may read the IC50 as the midpoint of a concentration-inhibition curve. For `CC(=O)O[C@@]12CO[C@@H]1C[C@H](O)[C@@]1(C)C(=O)[C@H](O)C3=C(C)[C@@H](OC(=O)[C@H](O)[C@@H](NC(=O)OC(C)(C)C)c4ccccc4)C[C@@](O)([C@@H](OC(=O)c4ccccc4)[C@H]21)C3(C)C` [DOCETAXEL ANHYDROUS], in assay [1], the IC50 was 0.01 µM. The same measure, in the same setting: then `CS(=O)(=O)CCNCc1ccc(-c2ccc3ncnc(Nc4ccc(OCc5cccc(F)c5)c(Cl)c4)c3c2)o1` [LAPATINIB], with 10.6 µM. `CNC(=O)c1ccc(/C=C/C(=O)NCc2cn(-c3ccc(Cl)c(COc4cccc5c(OCc6ccccn6)cc(C)nc45)c3Cl)nn2)cc1`: the IC50 worked out at 91 µM in assay [2] and 200 µM in assay [1].

Turning to `CN(C(=O)CN1C(=O)c2ccccc2C1=O)c1ccc(Cl)c(CO)c1Cl`, the IC50 in assay [2] came out at 53 µM; in assay [1], 0.78 µM. For the compound `O=P1(N(CCCl)CCCl)NCCCO1` (stereo unspecified) [CYCLOPHOSPHAMIDE ANHYDROUS], the IC50 in assay [1] came to 196 µM. As for `O=C1c2ccccc2C(=O)N1Cc1cn(-c2ccc(Cl)c(CO)c2Cl)nn1`, the IC50 is 0.07 µM in assay [2] and 520 µM in assay [1]. The corresponding values for `CNC(=O)c1ccc(/C=C/C(=O)NCc2cn(-c3ccc(Cl)c(CNc4cccc5c(OCc6ccccn6)cc(C)nc45)c3Cl)nn2)cc1` are 0.73 µM and 0.43 µM. `COc1cccc2c1C(=O)c1c(O)c3c(c(O)c1C2=O)C[C@@](O)(C(=O)CO)C[C@@H]3O[C@H]1C[C@H](N)[C@H](O)[C@H](C)O1` [DOXORUBICIN]: the IC50 in assay [1] was determined as 0.1 µM. Regarding `Cc1cc(OCc2ccccn2)c2cccc(N)c2n1`, the IC50 in assay [2] is 0.86 µM; in assay [1], 22 µM.

Consider `CNC(=O)c1ccc(/C=C/C(=O)O)cc1`, for which the IC50 in assay [2] was 2.12 µM; in assay [1], 86 µM.

Regarding `CC1=C(/C=C/C(C)=C/C=C/C(C)=C/C(=O)NCC(=O)N(C)c2ccc(Cl)c(COc3cccc4c(OCc5ccccn5)cc(C)nc34)c2Cl)C(C)(C)CCC1`, the IC50 in assay [2] came to 65 µM; in assay [1] it was 193 µM. Consider `CN(C)C(=O)c1cc2cnc(Nc3ccc(N4CCNCC4)cn3)nc2n1C1CCCC1` [RIBOCICLIB], for which, in assay [1], the IC50 was 27.3 µM. On to `COc1cc(/C=C/C(=O)O)ccc1O` [FERULATE], for which the IC50 in assay [2] is 0.36 µM; in assay [1], 15 µM. With `CC/C(=C(\c1ccccc1)c1ccc(OCCN(C)C)cc1)c1ccccc1` [TAMOXIFEN], the 50% inhibitory concentration (IC50) in assay [1] was found to be 69.7 µM. On the same count and under the same terms, next, `CC(C)C[C@H](NC(=O)[C@H](Cc1ccccc1)NC(=O)c1cnccn1)B(O)O` [BORTEZOMIB]: 0.003 µM. Same read-out and setting: next, `CO[C@H]1C[C@@H]2CC[C@@H](C)[C@@](O)(O2)C(=O)C(=O)N2CCCC[C@H]2C(=O)O[C@H]([C@H](C)C[C@@H]2CC[C@@H](O)[C@H](OC)C2)CC(=O)[C@H](C)/C=C(\C)[C@@H](O)[C@@H](OC)C(=O)[C@H](C)C[C@H](C)/C=C/C=C/C=C/1C` [SIROLIMUS]: 0.9 µM.

Turning to `COc1cc(/C=C/C(=O)NCC(=O)N(C)c2ccc(Cl)c(COc3cccc4c(OCc5ccccn5)cc(C)nc34)c2Cl)ccc1O`, the IC50 in assay [2] is 0.33 µM; in assay [1] it was 5.9 µM. For `CC1=C(/C=C/C(C)=C/C=C/C(C)=C/C(=O)NCC(=O)N(C)c2ccc(Cl)c(CNc3cccc4c(OCc5ccccn5)cc(C)nc34)c2Cl)C(C)(C)CCC1` the same measures were 64 µM and 0.005 µM. With `CC[C@]1(O)C[C@@H]2CN(CCc3c([nH]c4ccccc34)[C@@](C(=O)OC)(c3cc4c(cc3OC)N(C)[C@H]3[C@@](O)(C(=O)OC)[C@H](OC(C)=O)[C@]5(CC)C=CCN6CC[C@]43[C@@H]65)C2)C1` [VINBLASTINE], in assay [1], the IC50 worked out at 0.024 µM.

Take `CC(=O)Nc1ccc(/C=C/C(=O)NCC(=O)N(C)c2ccc(Cl)c(COc3cccc4ccc(C)nc34)c2Cl)cn1` [FR-173657]: the 50% inhibitory concentration (IC50) in assay [1] stood at 20 µM.

Consider `O=c1[nH]cc(F)c(=O)[nH]1` [FLUOROURACIL], for which, in assay [1], the IC50 was 66.6 µM. For `CC1=C(/C=C/C(C)=C/C=C/C(C)=C/C(=O)O)C(C)(C)CCC1` [TRETINOIN], the IC50 is 6.14 µM in assay [2] and 16 µM in assay [1]. On to `COc1nc2c(OCc3c(Cl)ccc(N(C)C(=O)CNC(=O)/C=C/c4ccc(NC(C)=O)nc4)c3Cl)cccc2n1Cc1ccccn1`, for which the IC50 in assay [3] was 0.00068 µM. For the compound `CNC(=O)c1ccc(/C=C/C(=O)NCC(=O)N(C)c2ccc(Cl)c(CNc3cccc4c(OCc5ccccn5)cc(C)nc34)c2Cl)cc1`, the IC50 turned out to be 1.21 µM in assay [2] and 5.94e-05 µM in assay [1]. For `C[C@]12CC[C@@H]3c4ccc(O)cc4C[C@@H](CCCCCCCCC[S+]([O-])CCCC(F)(F)C(F)(F)F)[C@H]3[C@@H]1CC[C@@H]2O` (stereo partly specified) [FULVESTRANT], the IC50 in assay [1] turned out to be 196 µM. As to `CNC(=O)c1ccc(/C=C/C(=O)NCC(=O)N(C)c2ccc(Cl)c(CO)c2Cl)cc1`, the results for the IC50 in assay [2] and in assay [1] were 0.93 µM and 650 µM, respectively. With `Nc1ccn([C@@H]2O[C@H](CO)[C@@H](O)C2(F)F)c(=O)n1` [GEMCITABINE], the IC50 in assay [1] worked out at 2.1 µM.

For `Cc1cc(OCc2ccccn2)c2cccc(OCc3cccc(Oc4ccccc4)c3)c2n1`, the half-maximal inhibitory concentration (IC50) in assay [2] was found to be 407 µM; in assay [1], 6.97 µM. For the compound `O=C(c1cc(Cc2n[nH]c(=O)c3ccccc23)ccc1F)N1CCN(C(=O)C2CC2)CC1` [OLAPARIB], in assay [1], the IC50 amounted to 62.5 µM. Same read-out and setting: next, `Cc1nc(NC(=O)N2CCC[C@H]2C(N)=O)sc1-c1ccnc(C(C)(C)C(F)(F)F)c1` [ALPELISIB]: 62.9 µM; `CC(=O)c1c(C)c2cnc(Nc3ccc(N4CCNCC4)cn3)nc2n(C2CCCC2)c1=O` [PALBOCICLIB]: 14.6 µM. Take `Cc1cc(OCc2ccccn2)c2cccc(O)c2n1`: the IC50 in assay [2] was determined as 0.16 µM; in assay [1] it was 450 µM. The corresponding values for `CNC(=O)c1ccc(/C=C/C(=O)NCC(=O)N(C)c2ccc(Cl)c(COc3cccc4c(OCc5ccccn5)cc(C)nc34)c2Cl)cc1` are 2.14 µM and 0.08 µM.

For the compound `CC(=O)O[C@H]1C(=O)[C@@]2(C)[C@H]([C@H](OC(=O)c3ccccc3)[C@]3(O)C[C@H](OC(=O)[C@H](O)[C@@H](NC(=O)c4ccccc4)c4ccccc4)C(C)=C1C3(C)C)[C@]1(OC(C)=O)CO[C@@H]1C[C@@H]2O` [PACLITAXEL], in assay [1], the IC50 stood at 0.9 µM.

On to `COc1cccc2c1C(=O)c1c(O)c3c(c(O)c1C2=O)C[C@@](O)(C(=O)CO)C[C@@H]3O[C@H]1C[C@H](N)[C@@H](O)[C@H](C)O1` [EPIRUBICIN], for which the IC50 in assay [1] is 0.15 µM.
